What was measured:
[1] = test system: mouse myelogenous leukemia (M-NFS-60) cell line; experiment: Cytotoxic activity, MTT cell viability assay, M-NFS-60; format: cell-based; set-up: unit not given beside the values; details: n = 3, reference standard
Summary of the method: (§1)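 The defatted alcoholic root extract was tested at 4–500 μg/mL, with cisplatin as the reference standard, in an MTT cell-viability assay. Viability is expressed as % of untreated control. IC50 was derived by linear regression. Each point was run in triplicate and reported as mean ± SD.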

[2] = test system: Human hepatocellular carcinoma (HepG2) cell line; experiment: Cytotoxic activity, MTT cell viability assay, HepG2; format: cell-based; set-up: unit not given beside the values; details: n = 3, reference standard
Summary of the method: as §1

With `N.N.[Cl][Pt][Cl]` [cisplatin] the “IC50 against M-NFS-60 cell line (unit not given)” value [1] was 8.37 ± 0.25 and the “IC50 against HepG2 cell line (unit not given)” value [2] was 3.25 ± 1.4.
